*: point of attachment. Palmitoyl = CCCCCCCCCCCCCCCC(=O)*
Columns and labels:
[1] = no reference or method printed; cited from earlier work
[2] = test system: PDGF-BB mediated proliferation of normal human lung fibroblasts (NHLF); assay: Inhibition of PDGF-BB mediated proliferation assay; type: cell-based; details: PDGF-BB only samples, CyQuant
How it was run: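 NHLF at passage 3–4 were grown in DMEM with 10% FBS and 1% penicillin/streptomycin. Cells were seeded at 10,000/well, recovered overnight, then starved 6 h in 0.5% FBS. PDGF-BB was given as 1:2 serial dilutions from 100 to 1.56 ng/mL, alone or with 500 nM free aptamer, 100 μM diluent PA, or apt-PAN (500 nM aptamer-PA, 100 μM total PA). CyQuant Direct was read at 24 and 48 h, normalised to growth-factor-only wells, with three independent experiments, mean ± SD.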

[3] = molecular target: platelet-derived growth factor-BB (UniProt P01127 82-190); assay: BLI
platelet-derived growth factor-BB, sequence (P01127 82-190): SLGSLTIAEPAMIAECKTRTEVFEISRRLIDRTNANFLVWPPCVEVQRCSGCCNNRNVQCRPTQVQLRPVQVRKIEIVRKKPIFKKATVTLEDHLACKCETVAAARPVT

Molecule: PDGF-BB: Platelet derived growth factor-BB
- isoelectric point [1]: 9.8
- increase in total DNA, after 48 hours [2]: more than two-fold

Molecule: Palmitoyl-VVVAAAEEE-NH2 [diluent peptide amphiphile (palmitoyl-V3A3E3), as self-assembled nanofibers]
- koff [3]: 0.000498 s⁻¹
- kon [3]: 1080 M⁻¹ s⁻¹
